# Measured values taken from the RNAGym collection of RNA variant scans (doi:10.1002/anie.201605470).
# B1: Osa-1-4 twister ribozyme (parent)
# chain: CCGCCUAACACUGCCAAUGCCGGUCCCAAGCCCGGAUAAAAGUGGAGGGGGCGG
# Variants of: B1
# Test: self-cleavage, relative activity (ratio to wild type); higher = more cleavage; co-transcriptional
# Procedure, shortened: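 In vitro transcription at 37 °C for 2 h allowed the twister ribozyme to cleave itself as it was made. Its 54-nucleotide Oryza sativa template had been synthesised with 97 % wild-type base and 1 % of each other base at the 48 positions downstream of the cleavage site. A template-switching oligonucleotide was used for reverse transcription, followed by PCR amplification and deep sequencing. Whether reads carried upstream sequence set the cleavage status, and relative activity is the fraction cleaved normalised to wild type.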
row,Variant,self-cleavage
1,C20A C31G,0.14
2,C20A C31U,0.81
3,C20A C31A,0.04
4,C20A C33A,0.08
5,C20A C33U,0.76
6,C20A C33G,0.05
7,G19U G34C,0.2
8,G19U G34U,0.3
9,G19U G34A,0.52
10,C20A G22C,0.07
11,C20A G22A,0.39
12,C20A G22U,0.53
13,G19U G51U,0.08
14,G19U G51A,0.15
15,G19U G51C,0.07
16,C20A C25A,0.19
17,C20A C25G,0.11
18,C20A C25U,0.78
19,C20A,0.86
20,C20U,0.97
21,C20G,0.2
22,C20G C52G,0.11
23,C20G C52U,0.17
24,C20G C52A,0.08

row,Variant,self-cleavage
1,C20A G47A,0.36
2,C20A G47C,0.13
3,C20A G47U,0.32
4,C20A U37G,0.89
5,C20A U37C,0.88
6,C20A U37A,0.83
7,C20U G34C,0.31
8,C20U G34U,0.82
9,C20U G34A,0.95
10,C20G G45U,0.02
11,C20G G45A,0.04
12,C20G G45C,0.03
13,G19U G45C,0.04
14,G19U G45A,0.03
15,G19U G45U,0.04
16,G19U U12G,0.09
17,G19U U12C,0.05
18,G19U U12A,0.07
19,C20G G54U,0.12
20,C20G G54A,0.06
21,C20G G54C,0.07
22,G19C G53A,0.06
23,G19C G53C,0.04
24,G19C G53U,0.05

row,Variant,self-cleavage
1,C20G G35A,0.27
2,C20G G35C,0.28
3,C20G G35U,0.27
4,C20G G44C,0.06
5,C20G G44A,0.08
6,C20G G44U,0.07
7,C20A G51A,0.78
8,C20A G51C,0.28
9,C20A G51U,0.66
10,G19U G44C,0.34
11,G19U G44U,0.19
12,G19U G44A,0.1
13,C20A U18C,0.83
14,C20A U18G,0.67
15,C20A U18A,0.6
16,G19C U18G,0.91
17,G19C U18C,0.39
18,G19C U18A,0.66
19,C20G G34U,0.06
20,C20G G34C,0.08
21,C20G G34A,0.08
22,G19U G42C,0.06
23,G19U G42U,0.04
24,G19U G42A,0.06

row,Variant,self-cleavage
1,G19U G23C,0.04
2,G19U G23U,0.04
3,G19U G23A,0.07
4,C20G U18A,0.13
5,C20G U18G,0.09
6,C20G U18C,0.2
7,C20U C21G,0.26
8,C20U C21A,0.87
9,C20U C21U,1.05
10,C20G U24C,0.11
11,C20G U24A,0.07
12,C20G U24G,0.05
13,C20U C31G,0.15
14,C20U C31U,0.92
15,C20U C31A,0.05
16,G19C U12G,0.06
17,G19C U12A,0.04
18,G19C U12C,0.04
19,C20G G42U,0.02
20,C20G G42A,0.07
21,C20G G42C,0.04
22,C20A C32U,0.08
23,C20A C32A,0.07
24,C20A C32G,0.05

row,Variant,self-cleavage
1,C20A G45A,0.45
2,C20A G45U,0.13
3,C20A G45C,0.05
4,C20U G30C,0.06
5,C20U G30U,0.04
6,C20U G30A,0.05
7,C20A G30A,0.04
8,C20A G30U,0.03
9,C20A G30C,0.04
10,G19C U24A,0.04
11,G19C U24C,0.04
12,G19C U24G,0.04
13,C20G C31G,0.09
14,C20G C31A,0.02
15,C20G C31U,0.07
16,C20U G42A,0.62
17,C20U G42U,0.1
18,C20U G42C,0.22
19,C20U G44A,0.87
20,C20U G44C,0.88
21,C20U G44U,0.87
22,G19U G22C,0.05
23,G19U G22A,0.32
24,G19U G22U,0.12

row,Variant,self-cleavage
1,C20G G53U,0.04
2,C20G G53C,0.03
3,C20G G53A,0.06
4,C20U G35A,1
5,C20U G35U,1
6,C20U G35C,0.93
7,C20G G13A,0.03
8,C20G G13C,0.02
9,C20G G13U,0.01
10,G19C G54C,0.06
11,G19C G54U,0.4
12,G19C G54A,0.11
13,C20U G13A,0.15
14,C20U G13U,0.04
15,C20U G13C,0.02
16,C20G G22A,0.08
17,C20G G22U,0.09
18,C20G G22C,0.05
19,G19U G49A,0.04
20,G19U G49C,0.04
21,G19U G49U,0.03
22,C20A C27A,0.34
23,C20A C27G,0.09
24,C20A C27U,0.31

row,Variant,self-cleavage
1,G19U G54C,0.1
2,G19U G54U,0.54
3,G19U G54A,0.16
4,C20A C9G,0.68
5,C20A C9U,0.53
6,C20A C9A,0.29
7,C20G C26G,0.1
8,C20G C26A,0.03
9,C20G C26U,0.2
10,C20A U12A,0.82
11,C20A U12C,0.57
12,C20A U12G,0.71
13,C20U C9A,0.38
14,C20U C9U,0.68
15,C20U C9G,0.73
16,C20A G13U,0.02
17,C20A G13A,0.13
18,C20A G13C,0.01
19,C20U G45A,0.35
20,C20U G45U,0.14
21,C20U G45C,0.06
22,G19U U18G,0.33
23,G19U U18A,0.11
